Reference: PubChem BioAssay
Values without a mark were called inactive. Results filed as inconclusive are left out. Activity calls are given as the source filed them.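 How the source made its calls, unless noted: active means inhibition over a set limit, the all-compound mean plus 3 SD, in both replicate runs; inconclusive means over that limit in just one replicate run; inactive means at or under that limit in both runs.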

Key:
[1] = OD615 S. cerevisiae growth inhibition, permissive medium, pilot counter-assay, permissive growth control for S. cerevisiae lifespan shortening project (AID 705;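 active means growth inhibition above 25% in both replicates, a cutoff set 3 SD above the mean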); conditions: OD615, 24 h, at 10 µM, hits give high values
Outline: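 System – S. cerevisiae with engineered DeaD lifespan system · Buffer or medium – SC raffinose/galactose permissive medium · Schedule – cells pre-grown 4 h, then 24 h compound exposure, 30 °C humidified · Technique – culture turbidity as optical density at 615 nm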

[2] = Restrictive medium S. cerevisiae growth inhibition, OD615, pilot screen of yeast lifespan reduction project, restrictive growth control (AID 706;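 active means growth inhibition above a set limit, 3 SD over mean compound inhibition, in both replicates, cut at about 43% in these data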;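 further: modified DeaD lifespan yeast strain shifted to restrictive glucose medium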); conditions: OD615, 48 h, at 10 µM, hits give high values
Outline: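 Material: engineered S. cerevisiae DeaD strain / Medium: glucose-based CSMM-D restrictive medium / Compound: single dose of 10 µM compound final, 0.25% DMSO / Timing: 4 h pre-incubation, 48 h exposure at 30 °C / Technique: OD615 absorbance reading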

[3] = viability gain of MRP-1-high H69AR cells under doxorubicin, pilot screen, MRP-1 activator project, CellTiter-Glo, duplicate (AID 807;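 active means viability increase at or above a cutoff of the median across tested compounds plus 3 SD, cut at about 8.5% in these data, passing the limit was not always enough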;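 further: compound pretreatment 18-22 h then 72 h combined with doxorubicin; 0% = doxorubicin alone and 100% = vehicle without doxorubicin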); conditions: H69AR viability with doxorubicin, CellTiter-Glo luminescence; at 10 µM; hits give high values
[4] = growth suppression of beta-catenin knockout HCT116, pilot screen, human colon tumor cells (AID 823;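 active means cell viability at or below a set limit in both duplicate runs, the limit being the all-compound median minus 4 SD, cut at about 23% in these data, passing the limit was not always enough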;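 further: 0% = wells killed by 20 µM Hyamine and 100% = untreated DMSO cell wells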); conditions: CellTiter-Glo, 60 h, at 10 µM, hits give low values
[5] = growth suppression of PTEN-deleted HCT116, pilot screen, cell-based, HCT116 clonal line, CellTiter-Glo (AID 824;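 active means viability at or below 27.92% in each of two runs, the all-compound median minus 4 SD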;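 further: 0% = 20 µM Hyamine control and 100% = vehicle cell control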); conditions: 60 h, at 10 µM, hits give low values
[6] = inhibitors of the yeast RAM network, pilot screen, dse1pr::URA3 reporter, 5-FOA selection (AID 869);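 further: 0% = DMSO wells with no growth and 100% = 10 µM 1-NA-PP1 with full growth; RAM network block rescues cells from 5-FOA so hits raise OD615 growth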; conditions: S. cerevisiae dse1pr::URA3 5-FOA growth, OD615, 2 d; at 10 µM; hits give high values; strain carries analog-sensitive mutant Cbk1 kinase
[7] = RAM signaling pathway blockade in yeast – S. cerevisiae, Pdr1DBD-CYC8 efflux-inhibited sensitized strain, primary screen (AID 1298;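 active means RAM network inhibition above 8.4% in each of two replicates, 3 SD over the compound average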;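 further: 0% = DMSO untreated cells without growth and 100% = 10 µM 1-NA-PP1 full growth; higher means more yeast growth rescued from 5-FOA killing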); conditions: S. cerevisiae cbk1-as DSE1-URA3 strain, 5-FOA growth OD615, 2 d; at 50 µM; hits give high values

Row | SMILES | growth inhibition [1] [%] | growth inhibition [2] | viability increase [3] [%] | viability [4] | viability [5] | inhibition [6] [%] | RAM network inhibition [7] [%]
1 | NC(=O)c1sc(=S)n(-c2ccc(Br)cc2)c1N | -6.66 | 0.735% | -4.05 | 97.7% | 83.7% | 1.51 | 2.48
2 | CC(C)(Oc1ccc(Cl)cc1)C(=O)NCc1ccco1 | -1.12 | -0.2% | -4.22 | 87.2% | 80% | 1.18 | 5.92
3 | Cc1cc(C)c(S(=O)(=O)Nc2ccc(O)cc2)c(C)c1 | -9 | 3.16% | -1.56 | 91.6% | 89.2% | 1.2 | 2.25
4 | Cc1c(Cl)cccc1NC(=O)CN1C(=O)CSc2ncccc21 | -2.14 | -0.53% | -1.13 | 97.6% | 89.5% | -0.01 | -0.13
5 | Nc1ccc(-c2nc3ccc(N)cc3o2)cc1 | 0.07 | 7.21% | -1.18 | 100% | 86.8% | 3.98 | 6.51
6 | CCOC(=O)CSc1n[nH]c(-c2ccco2)n1 | -16.1 | -17% | -1.01 | 93.8% | 102% | 0.85 | 4.21
7 | Cc1onc(-c2ccccc2Cl)c1C(=O)Nc1nnc(-c2ccc(F)cc2)s1 | -16.7 | -1.93% | 2.9 | 98.5% | 90.5% | 2.51 | 5.79
8 | COc1ccc(C2(O)CCN(C(=O)Cc3cccnc3)CC2)cc1 | -20.4 | -12% | 1.04 | 99.3% | 94.7% | 1.03 | 1.03
9 | CCCC(=O)C1=C(SCC)CC(C)(C)C(C(=O)OC)C1=O (configuration not stated) | -14.4 | -21.5% | -2.57 | 86.5% | 91.8% | -0.035 | 3.4
10 | Cc1cc(C)c2c(=O)[nH]n(C3CCOC(C)(C)C3)c2n1 (configuration not stated) | -4.97 | -0.145% | -0.16 | 107% | 99.8% | -0.37 | 1.49
11 | CC1CN(c2cc(=O)n(Cc3ccc(F)cc3)c(=O)[nH]2)CC(C)O1 (configuration not stated) | 5.64 | -6.42% | 0.06 | 99.4% | 105% | 1.31 | -0.24
12 | CCN(CC)c1ccc(NC(=O)CN2C(=O)CSc3ncccc32)c(C)c1 | 1.52 | -5.94% | 0.51 | 45.2% | 66% | 1.34 | 6.12
13 | COC(=O)c1ccsc1NC(=O)c1ccc(Cl)s1 | -17.6 | -27.1% | -6.51 | 94.7% | 87.9% | 3.58 | 5.89
14 | COc1ccc(CCNC(=O)CCNS(=O)(=O)c2cccc3nsnc23)cc1OC | -2.13 | -8.7% | -4.88 | 86.5% | 97.2% | 0.305 | 1.25
15 | COc1ccc(C)c2sc(=NC(=O)c3ccc(C#N)cc3)n(C)c12 | -5.79 | -17.2% | -3.95 | 85.3% | 81.6% | 0.96 | 1.83
16 | Cc1occc1-c1nnc(SCCCC(=O)c2ccc(F)cc2)n1C | -1.02 | 3.81% | 0.66 | 74.4% | 87.4% | 1.5 | 6.28
17 | COc1ccc(-n2cnnc2)cc1 | -1.44 | -0.83% | -2.88 | 98.2% | 101% | 1.05 | -0.78
18 | CCCCCn1c(=N)n(CC(O)COc2ccccc2OC)c2ccccc21 (configuration not stated) | -4.93 | 4.88% | -7.9 | 15.6% (active) | 21.9% (active) | -0.235 | 0.4

Row | SMILES | growth inhibition [1] [%] | growth inhibition [2] | viability increase [3] [%] | viability [4] | viability [5] | inhibition [6] [%] | RAM network inhibition [7] [%]
19 | CCOC(=O)c1c(C)c(-c2ccccc2)n(CC(=O)N2CCN(C)CC2)c1C | -19 | -24.2% | -2.94 | 102% | 102% | 2.83 | 2.67
20 | CCC(C)Sc1nnc(Cc2cc(=O)[nH]c(=O)[nH]2)n1-c1ccc(F)cc1 (configuration not stated) | -0.665 | 15.2% | -1.78 | 97.1% | 100% | 0.605 | -1.47
21 | Cc1cccc(CC(=O)Nc2cc(=O)n(C)c(=O)n2C)c1 | -3.74 | -4.44% | -1.1 | 100% | 97.4% | 1.84 | 0.48
22 | Cc1cccc(-c2nc(CS(=O)CC(=O)N3CCc4ccccc4C3)c(C)o2)c1 (configuration not stated) | 0.13 | 20.1% | -4.54 | 84.8% | 88.8% | 0.385 | 3.23
23 | N#CCCN1CCN(S(=O)(=O)c2ccc(S(=O)(=O)N3CCCCCC3)cc2)CC1 | 1.57 | -16.9% | -2.09 | 97.4% | 94.3% | 0.525 | 11.9
24 | COc1cccc(-c2nc(CS(=O)CC(=O)NCc3ccccc3)c(C)o2)c1 (configuration not stated) | -9.55 | -15.4% | 1.16 | 99.5% | 96.2% | 1.11 | 4.44
25 | N#CC1=C(N)OC2=C(C(=O)CCC2)C1c1ccsc1 (configuration not stated) | -7.86 | -3.94% | -1.81 | 93.2% | 103% | 1.52 | 4.01
26 | Cc1cc(C2N=C(N)Nc3nc4ccccc4n32)c(C)n1-c1ccccc1Cl (configuration not stated) | -0.255 | -33.7% | -4.14 | 9.19% (active) | 16.7% (active) | 2.92 | 3.79
27 | Cc1ccc(-c2nn3c(C)nnc3s2)cc1NC(=O)c1ccc(OC(C)C)cc1 | 12.3 | 56% (active) | -4.84 | 79.4% | 68.4% | 0.855 | 7.25
28 | CC(C)c1ccc(NC(=O)c2cnn(-c3ccccc3)c2NC(=O)c2ccco2)cc1 | -2.46 | 0.43% | -4.1 | 89.7% | 85.6% | 1.9 | 5.45
29 | CCSc1nnc(NC(=O)c2cccc(OCc3c(C)noc3C)c2)s1 | 1.08 | 21.9% | 0.55 | 98.2% | 92.6% | 2.79 | 4.07
30 | O=C(NC(O)C(=O)c1ccccc1)c1cccs1 (configuration not stated) | 5.04 | -5.63% | -3.2 | 95.4% | 101% | 1.66 | 2.71
31 | COc1ccc(N2CCN(C(=O)C3CCCN(S(=O)(=O)c4cccc5cccnc45)C3)CC2)cc1 (configuration not stated) | 7.46 | -2.35% | -3.75 | 69.6% | 68.2% | 0.045 | 2.71
32 | Cc1ccc2oc(=O)c3cc(C(=O)N4CCN(c5ncccn5)CC4)sc3c2c1 | -7.63 | -1.9% | -3.11 | 107% | 98.1% | 1.62 | 2.64
33 | CCN(CC)S(=O)(=O)c1ccc(Cl)c(C(=O)NC2CCCC2)c1 | -6.5 | -7.35% | 0.17 | 92.9% | 97.1% | 0.145 | 3.38
34 | O=C(CCn1c(=O)oc2ccccc21)NCCCN1CCCC1=O | 4.51 | 0.85% | 1.26 | 107% | 98.5% | 1.01 | 0.46
35 | CC(C)C(=O)N=c1sc2cc(F)cc(F)c2n1C | -9.84 | -0.65% | -1.28 | 94.1% | 99% | 0.01 | 0.96
36 | Cc1nc2ncnn2c(C)c1Cc1ccc(Cl)cc1F | -9.96 | -18.8% | -1.72 | 95.7% | 92.2% | 0.26 | 6.16
